Results as given in ChEMBL document CHEMBL1649269, “In vitro activities of three new dihydrofolate reductase inhibitors against clinical isolates of gram-positive bacteria” (2009).
Converted amounts (≈) assume the structure as drawn.

Legend:
[1] = system: Staphylococcus aureus; test: Antimicrobial activity against methicillin-sensitive Staphylococcus aureus by agar dilution method; assay type: functional
Outline: (§1)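 MICs against clinical MRSA or MSSA isolates by CLSI agar dilution, with S. aureus ATCC 29213 as control strain. Percentage of susceptible isolates was calculated from the MICs using CLSI breakpoints.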

[2] = system: Staphylococcus aureus; test: Antimicrobial activity against methicillin-sensitive Staphylococcus aureus assessed as susceptible isolates by agar dilution method; assay type: functional; outline: as §1
[3] = system: Staphylococcus aureus; test: Antimicrobial activity against methicillin-resistant Staphylococcus aureus by agar dilution method; assay type: functional; outline: as §1
[4] = system: Staphylococcus aureus; test: Antimicrobial activity against Heterovancomycin-resistant Staphylococcus aureus by agar dilution method; assay type: functional
Outline: (§2)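 Clinical S. aureus isolates classed as hVISA or VISA by population analysis profiling. MICs by CLSI agar dilution, with S. aureus ATCC 29213 as control strain.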

[5] = system: Staphylococcus aureus; test: Antimicrobial activity against vancomycin-resistant Staphylococcus aureus by agar dilution method; assay type: functional; outline: as §2
[6] = system: Staphylococcus; test: Antimicrobial activity against Coagulase-negative Staphylococcus by agar dilution method; assay type: functional
Outline: (§3)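 CLSI agar dilution MIC testing of clinical isolates of staphylococci and Listeria. S. aureus ATCC 29213 and S. pneumoniae ATCC 49619 served as control strains. The percentage of susceptible isolates was calculated from CLSI breakpoints.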

[7] = system: Staphylococcus; test: Antimicrobial activity against Coagulase-negative Staphylococcus assessed as susceptible isolates by agar dilution method; assay type: functional; outline: as §3
[8] = system: Streptococcus sp. 'group A'; test: Antimicrobial activity against Group A Streptococcus by agar dilution method; assay type: functional
Outline: (§4)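 Clinical isolates of beta-hemolytic streptococci, S. mitis and S. pneumoniae were tested by CLSI methodology, with Mueller-Hinton medium supplemented with 5% lysed horse blood. S. aureus ATCC 29213 and S. pneumoniae ATCC 49619 served as control strains. The percentage of susceptible isolates was derived from CLSI breakpoints.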

[9] = system: Streptococcus sp. 'group A'; test: Antimicrobial activity against Group A Streptococcus assessed as susceptible isolates by agar dilution method; assay type: functional; outline: as §4
[10] = system: Streptococcus sp. 'group B'; test: Antimicrobial activity against Group B Streptococcus by agar dilution method; assay type: functional; outline: as §4
[11] = system: Streptococcus sp. 'group B'; test: Antimicrobial activity against Group B Streptococcus assessed as susceptible isolates by agar dilution method; assay type: functional; outline: as §4
[12] = Antimicrobial activity against Group C Streptococcus by agar dilution method; assay type: functional; settings: Streptococcus sp. 'group C'; outline: as §4
[13] = Antimicrobial activity against Group C Streptococcus assessed as susceptible isolates by agar dilution method; assay type: functional, Streptococcus sp. 'group C'; outline: as §4
[14] = Antimicrobial activity against Group G Streptococcus by agar dilution method; assay type: functional; settings: Streptococcus sp. 'group G'; outline: as §4
[15] = Antimicrobial activity against Group G Streptococcus assessed as susceptible isolates by agar dilution method; assay type: functional, Streptococcus sp. 'group G'; outline: as §4
[16] = system: Streptococcus pneumoniae; test: Antimicrobial activity against Streptococcus pneumoniae by agar dilution method; assay type: functional; outline: as §4
[17] = system: Streptococcus pneumoniae; test: Antimicrobial activity against Streptococcus pneumoniae assessed as susceptible isolates by agar dilution method; assay type: functional; outline: as §4
[18] = system: Corynebacterium sp.; test: Antimicrobial activity against Corynebacterium spp. by agar dilution method; assay type: functional
[19] = system: Corynebacterium sp.; test: Antimicrobial activity against Corynebacterium spp. assessed as susceptible isolates by agar dilution method; assay type: functional
[20] = system: Listeria monocytogenes; test: Antimicrobial activity against Listeria monocytogenes by agar dilution method; assay type: functional; outline: as §3
[21] = system: Listeria monocytogenes; test: Antimicrobial activity against Listeria monocytogenes assessed as susceptible isolates by agar dilution method; assay type: functional; outline: as §3
[22] = system: Streptococcus mitis; test: Antimicrobial activity against Streptococcus mitis assessed as susceptible isolates by agar dilution method; assay type: functional; settings: in the assay text read “broth dilution method” for “agar dilution method”; outline: as §4
[23] = system: Streptococcus mitis; test: Antimicrobial activity against Streptococcus mitis by broth dilution method

| Compound | MIC50 [1] | MIC90 [1] | Activity [2] | MIC [3] | MIC50 [3] | MIC90 [3] | MIC50 [4] | MIC90 [4] | MIC50 [5] | MIC90 [5] | MIC50 [6] | MIC90 [6] | Activity [7] | MIC50 [8] | MIC90 [8] | Activity [9] | MIC50 [10] | MIC90 [10] | Activity [11] | MIC50 [12] | other results |
| --- | --- | --- | --- | --- | --- | --- | --- | --- | --- | --- | --- | --- | --- | --- | --- | --- | --- | --- | --- | --- | --- |
| COc1cc(Cc2cnc(N)nc2N)cc(/C=C/C(=O)N2N=Cc3ccccc3C2c2cnc(N3CCOCC3)nc2)c1OC (stereo not drawn) | 0.12 µg/mL (≈ 0.197 µM) | 0.25 µg/mL (≈ 0.411 µM) | 100% | 0.06 µg/mL (≈ 0.0987 µM) | 0.06 µg/mL (≈ 0.0987 µM) | 0.06 µg/mL (≈ 0.0987 µM) | 0.06 µg/mL (≈ 0.0987 µM) | 0.06 µg/mL (≈ 0.0987 µM) | 0.06 µg/mL (≈ 0.0987 µM) | 0.5 µg/mL (≈ 0.823 µM) | 0.06 µg/mL (≈ 0.0987 µM) | 4 µg/mL (≈ 6.58 µM) | 86% | 0.06 µg/mL (≈ 0.0987 µM) | 0.12 µg/mL (≈ 0.197 µM) | 100% | 0.06 µg/mL (≈ 0.0987 µM) | 0.12 µg/mL (≈ 0.197 µM) | 100% | 0.06 µg/mL (≈ 0.0987 µM) | MIC [5]: 0.06 µg/mL (≈ 0.0987 µM); MIC [10]: 0.06 µg/mL (≈ 0.0987 µM); MIC90 [12]: 0.12 µg/mL (≈ 0.197 µM); Activity [13]: 100%; MIC [14]: 0.03 µg/mL (≈ 0.0494 µM); MIC50 [14]: 0.03 µg/mL (≈ 0.0494 µM); MIC90 [14]: 0.06 µg/mL (≈ 0.0987 µM); Activity [15]: 100%; MIC50 [16]: 0.12 µg/mL (≈ 0.197 µM); MIC90 [16]: 0.12 µg/mL (≈ 0.197 µM); Activity [17]: 100%; MIC50 [18]: 0.12 µg/mL (≈ 0.197 µM); MIC90 [18]: 4 µg/mL (≈ 6.58 µM); Activity [19]: 83%; MIC [20]: 0.06 µg/mL (≈ 0.0987 µM); MIC50 [20]: 0.06 µg/mL (≈ 0.0987 µM); MIC90 [20]: 0.06 µg/mL (≈ 0.0987 µM); Activity [21]: 100%; Activity [22]: 100%; MIC50 [23]: 0.015 µg/mL (≈ 0.0247 µM) |
| COc1ncc(C2c3ccccc3C=NN2C(=O)/C=C/c2cc(Cc3cnc(N)nc3N)cc(OC)c2OC)cn1 (stereo not drawn) | 0.03 µg/mL (≈ 0.0543 µM) | 0.03 µg/mL (≈ 0.0543 µM) | 100% | 0.015 µg/mL (≈ 0.0271 µM) | 0.015 µg/mL (≈ 0.0271 µM) | 0.06 µg/mL (≈ 0.109 µM) | 0.03 µg/mL (≈ 0.0543 µM) | 0.06 µg/mL (≈ 0.109 µM) | 0.03 µg/mL (≈ 0.0543 µM) | 0.25 µg/mL (≈ 0.452 µM) | 0.06 µg/mL (≈ 0.109 µM) | 8 µg/mL (≈ 14.5 µM) | 86% | 0.06 µg/mL (≈ 0.109 µM) | 0.06 µg/mL (≈ 0.109 µM) | 100% | 0.03 µg/mL (≈ 0.0543 µM) | 0.06 µg/mL (≈ 0.109 µM) | 100% | 0.015 µg/mL (≈ 0.0271 µM) | MIC90 [12]: 0.06 µg/mL (≈ 0.109 µM); Activity [13]: 100%; MIC50 [14]: 0.03 µg/mL (≈ 0.0543 µM); MIC90 [14]: 0.06 µg/mL (≈ 0.109 µM); Activity [15]: 100%; MIC50 [16]: 0.06 µg/mL (≈ 0.109 µM); MIC90 [16]: 0.12 µg/mL (≈ 0.217 µM); Activity [17]: 100%; MIC50 [18]: 0.06 µg/mL (≈ 0.109 µM); MIC90 [18]: 4 µg/mL (≈ 7.24 µM); Activity [19]: 83%; MIC [20]: 0.015 µg/mL (≈ 0.0271 µM); MIC50 [20]: 0.015 µg/mL (≈ 0.0271 µM); MIC90 [20]: 0.015 µg/mL (≈ 0.0271 µM); Activity [21]: 100%; Activity [22]: 100%; MIC [23]: < 0.008 µg/mL; MIC50 [23]: < 0.008 µg/mL |
